# Ecoli rRNA inh: selective bacterial rRNA inhibition in E. coli; E. coli WT GFP vs humanized-ribosome RFP mutants, fluorescence, 24 h; stronger effect = lower value; DMSO median 0, no signal -100; GFP signal change (wild-type ribosome), % (concentration not given with the values); 1.6% of 350,000 active;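 active = significant combined selectivity score with lowered wild-type GFP, culture density cut under 30%, mutant RFP and density less affected; inactive = any of these conditions unmet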
# RAD52 anneal inh: inhibitors of human RAD52 DNA annealing | P43351 | recombinant RAD52 DNA annealing, FRET fluorescence | inhibition, % at 18.7 µM | 0.46% of 360,000 active;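 active = every replicate showing at least 50% inhibition; inconclusive = mean inhibition at least 50% but not in every replicate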
# AF4-AF9 inh: blocks AF4 peptide binding to human AF9. P42568. AlphaScreen, biotin-AF4 peptide binding to FLAG-AF9. inhibition, % at 10 µM. 0.47% of 350,000 active;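 active = every replicate reaching a set inhibition limit, whatever the replicate mean, cut at about 25% in these data; inconclusive = mean inhibition reaches that limit but some replicates miss it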;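 also: 0% = plate neutral control median and 100% = total signal loss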
# GSIS activator: GLuc luminescence reporter in INS-1E cells, primary screen for activators of glucose-dependent secretion of insulin; 0.61% of 370,000 active; activation, % at 16.6 µM; INS-1E GLuc reporter insulin secretion, 2-3 h;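 active = lowest replicate activation of at least 40%, so every replicate reaches that level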;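 also: 0% = median of neutral control wells and 100% = median of IBMX positive control wells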
# E-sel inducer: E-selectin induction on HUVECs; P16581; HUVEC E-selectin immunofluorescence imaging; normalized: neutral wells 0, TNF-alpha wells 100; activation, % at 7.58 µM; 0.37% of 260,000 active;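 active = mean E-selectin-positive cell signal at least 10% of the positive control, reached in at least 60% of replicates, without over 20% cell loss; inconclusive = no rule given, readout overlaps actives, possibly toxicity-flagged; inactive = the rest, including those meeting only one limit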
#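 Test system: HUVEC; input: 3,000 HUVEC/well; measured by: immunofluorescence imaging; read-out: % PE-positive cells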
# RAD54 branch: RAD54 (human) branch migration inhibition; RAD54 Holliday junction branch migration, FAM/BHQ fluorescence; inhibition, % at 10.4 µM; 0.14% of 360,000 active; AID 602329;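 active = mean normalized replicate activity at least 40 and at least half of replicates scoring 40 or more; inconclusive = only one of the two criteria met; inactive = mean below 40 and under half of replicates reaching 40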;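 also: 0% = median of neutral control wells and 100% = median of positive control wells; inhibitors cause a drop in the FAM fluorescence signal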
# Target sequence (Q92698 whole entry, looked up): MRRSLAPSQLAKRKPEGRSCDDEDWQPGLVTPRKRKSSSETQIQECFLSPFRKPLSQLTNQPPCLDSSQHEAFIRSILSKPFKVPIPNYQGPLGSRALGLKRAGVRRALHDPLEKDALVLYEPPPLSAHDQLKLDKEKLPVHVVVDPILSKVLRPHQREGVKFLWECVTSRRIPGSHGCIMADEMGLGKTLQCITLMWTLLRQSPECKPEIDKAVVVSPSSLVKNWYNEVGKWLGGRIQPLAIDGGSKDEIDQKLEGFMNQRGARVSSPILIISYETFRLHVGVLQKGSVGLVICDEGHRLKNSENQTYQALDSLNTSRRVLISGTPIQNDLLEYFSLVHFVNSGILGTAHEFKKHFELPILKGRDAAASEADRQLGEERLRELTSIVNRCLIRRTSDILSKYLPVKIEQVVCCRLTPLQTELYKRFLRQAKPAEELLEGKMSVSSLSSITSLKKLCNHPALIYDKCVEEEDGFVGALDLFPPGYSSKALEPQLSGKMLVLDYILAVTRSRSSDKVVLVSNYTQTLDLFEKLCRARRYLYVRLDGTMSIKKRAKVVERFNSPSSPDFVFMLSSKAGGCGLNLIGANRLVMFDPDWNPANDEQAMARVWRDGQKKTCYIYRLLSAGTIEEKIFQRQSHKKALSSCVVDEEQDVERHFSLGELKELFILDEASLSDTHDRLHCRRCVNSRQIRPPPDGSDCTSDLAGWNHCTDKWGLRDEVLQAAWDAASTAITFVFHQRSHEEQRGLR
# Alpha interfer: AlphaScreen signal interference counter-screen hit | shares compounds with AF4-AF9 inh | AID 720494 | 45% of 530 active | AC50, µM (series often up to 12 µM), for the others: top-dose activity change, negative = inhibition | signal luminescence; cut-off not given, nearly all actives have AC50 up to about 14 µM
# * marks the source's active call; other numbers are inactive results; ? = inconclusive; . = no result shown. Sampled rows, rich in hits. Any-hit rate of the full collection: about 2.6%.
SMILES,Ecoli rRNA inh,RAD52 anneal inh,AF4-AF9 inh,GSIS activator,E-sel inducer,RAD54 branch,Alpha interfer
COc1ccc2nc3ccccc3nc2c1N,-7,1,?,1,.,2,12µM*
COc1ccc(N2CCN(CCCNC(=O)CCC(=O)N3CCOc4ccc(Cl)cc43)CC2)cc1,-7,10,38*,8,.,-1,12µM*
CCC(=O)N(C)C[C@@H]1Oc2cc(C#Cc3ccccc3)ccc2S(=O)(=O)N([C@@H](C)CO)C[C@H]1C,-11,-10,-5,-18,0,1,.
Cc1cccc(Nc2cc(C)c3c(O)cccc3n2)c1C,-45,-72,28*,-1,1,-9,-30%
COc1ccc(CNCc2cccc(C)c2)cc1,18,-4,-1,4,0,9,.
COc1ccc(S(=O)(=O)/N=C2\C=C(Nc3ccc(O)cc3)C(=O)c3ccccc32)cc1,-45,4,41*,-13,0,2,2.7µM*
CC(=O)c1cccc(NC(=O)c2cccc(NC(=O)c3ccco3)c2)c1,7,-9,1,5,.,-17,.
C[C@@H]1CCCCO[C@H](CN(C)Cc2ccc(C(=O)O)cc2)[C@@H](C)CN([C@H](C)CO)C(=O)c2cc(NC(=O)Cc3ccccc3)ccc2O1,6,-3,1,6,0,-7,.
CCC(=O)Nc1ccc2c(c1)C(=O)N(C)C[C@H](OC)[C@@H](C)CN(C(=O)COC)[C@H](C)CO2,-3,-27,-2,17,0,-8,.
CN(C)c1ccc(NC(=S)NC23CC4CC(CC(C4)C2)C3)cc1,-7,-14,44*,18,73*,6,-29%
CN1CCN(c2ccc(S(=O)(=O)N3CCCCC3)cc2NC(=O)/C=C/c2ccc(Cl)c([N+](=O)[O-])c2)CC1,-50,5,?,-56,0,-2,2%
Cc1ccccc1-c1cnc2c(c1)C(=O)N([C@@H](C)CO)C[C@@H](C)[C@H](CN(C)C(=O)c1ccccc1)O2,-4,.,.,3,7,-5,.
CC1CCN(C2=C(NS(=O)(=O)c3ccc(Br)cc3)C(=O)c3ccccc3C2=O)CC1,-3,-2,50*,11,.,7,-36%
CC(=NNC(=S)N1CCN(C2CCCCCC2)CC1)c1ccccn1,16,-16,46*,12,1,.,1.2µM*
CN=c1scc(-c2ccc(OC)cc2)n1/N=C(\C)c1cccnc1,-52,-37,48*,2,.,.,11µM*
C[C@@H]1CCCCO[C@@H](CN(C)C(=O)c2ccccc2)[C@@H](C)CN([C@H](C)CO)C(=O)c2cc(NS(=O)(=O)c3ccccc3)ccc2O1,4,6,2,-7,.,-3,.
CCN(CC)c1ccc(C(=C2C=CC(=[N+](CC)CC)C=C2)c2ccc(S(=O)(=O)O)cc2S(=O)(=O)[O-])cc1,-8,-22,60*,-6,.,-15,7.9µM*
CN(C)C(CNC(C(=O)Nc1ccc([N+](=O)[O-])cc1Br)c1ccccc1)c1ccccc1 (stereo unspecified),-14,4,35*,-12,0,.,-23%
COc1ccc(S(=O)(=O)NCc2csc(-c3cccnc3)n2)cc1,5,-12,-3,0,3,3,.
COc1cc(OC)c2c(-c3ccccc3)cc(=O)oc2c1C(CCN1CCCCC1)c1ccc2c(c1)OCO2 (stereo unspecified),-54,32,36*,34,0,0,-28%
COc1ccc(C(CC(=O)c2ccc(C)cc2)Sc2ccccc2N)cc1 (stereo unspecified),1,-15,?,-5,1,-11,.
Cn1c(=O)c2nc(NCc3ccccc3)cnc2n(C)c1=O,-3,-83,-41,5,.,-4,.
O=C(CCCSc1ccccc1)Nc1nc(-c2ccccn2)cs1,.,.,.,.,.,5,.
CCC(=O)N(C)C[C@H]1Oc2cc(C#Cc3ccncc3)ccc2S(=O)(=O)N([C@@H](C)CO)C[C@@H]1C,-5,-8,?,-28,1,-2,-18%
CCCN1C[C@H](C)[C@H](OC)CN(C)C(=O)c2cc(NS(=O)(=O)c3ccccc3)ccc2OC[C@H]1C,1,2,-2,3,0,2,.
SMILES,Ecoli rRNA inh,RAD52 anneal inh,AF4-AF9 inh,GSIS activator,E-sel inducer,RAD54 branch,Alpha interfer
Cc1cc(C)c2sc(N(CCCN(C)C)C(=O)c3ccc(S(=O)(=O)N4CCCc5ccccc54)cc3)nc2c1,-57,39,56*,-40,.,0,-18%
C#CCOCCOCCOCCNc1nc(N2CCN(C(=O)[C@H](CCCCN)n3cc([C@@H](N)C(C)CC)nn3)CC2)nc(N2CCN(C(=O)[C@H](CCCCN)n3cc([C@@H](N)CC(C)C)nn3)CC2)n1 (stereo partly specified),7,37,56*,3,.,35,-3%
O=C(O)CCC(=O)Nc1sc2c(c1C(=O)NCc1ccccc1)CCCC2,-5,-3,-1,8,0,-5,.
Cn1cnc(S(=O)(=O)N2C[C@@H](O)COC[C@@H]3O[C@H](CC(=O)NC4Cc5ccccc5C4)CC[C@H]32)c1,3,-1,-3,3,0,6,.
O=C(CNc1ccc(Cl)cc1)NNC(=S)NCc1ccccc1,-56,-13,-1,-24,4,.,.
CCN(C(=O)COC(=O)CNC(=O)C12CC3CC(CC(C3)C1)C2)C1CCS(=O)(=O)C1 (stereo unspecified),10,-4,-12,-3,0,-15,.
CC(C)=CCc1cc(-c2oc3cc(O)cc(O)c3c(=O)c2O)ccc1O,.,-9,35*,-23,.,6,-42%
COc1ccc(C(=O)Nc2nc3ccc(S(C)(=O)=O)cc3s2)cc1,.,.,.,.,.,-3,.
CN(CCc1ccccc1)C(=O)c1ccc(NC(=O)Cc2ccc(NC(=O)C3CCN(C(=O)C4CCCC4)CC3)cc2)cc1,-8,-9,33*,-10,0,9,2%
C#CCOCCOCCOCCNc1nc(N2CCN(C(=O)C([C@@H](C)O)n3cc([C@@H](N)CCCCN)nn3)CC2)nc(N2CCN(C(=O)C([C@@H](C)O)n3cc([C@@H](N)CCCCN)nn3)CC2)n1 (stereo partly specified),9,10,39*,.,0,-6,17%
O=C(N/N=C/c1ccc(OC(=O)c2ccc([N+](=O)[O-])cc2)cc1)c1cccnc1,8,-10,-1,-3,0,1,.
CN1\C(=C/C=C/C=C/C=[N+](C)C)C(C)(C)c2ccccc21,11,-92,41*,.,188*,.,9.8µM*
C[C@@H]1CN([C@H](C)CO)C(=O)Cc2cc(N(C)C)ccc2O[C@H]1CN(C)Cc1ccc(Oc2ccccc2)cc1,-34,35,43*,0,-4,-6,-40%
O=C1CN(S(=O)(=O)Cc2ccccc2)C[C@H]2[C@H](c3ccc(C#Cc4ccc(F)cc4)cc3)[C@H](CO)N12,.,-10,-1,.,.,.,.
C[C@H](CO)N1C[C@H](C)[C@@H](CN(C)S(=O)(=O)c2ccc(Cl)cc2)Oc2ccc(N(C)C)cc2C1=O,-6,6,14,-5,.,.,.
COC(=O)c1ccc(OCC2c3cc(OC)c(OC)cc3CCN2C(C)=O)cc1 (stereo unspecified),8,1,-2,-9,1,4,.
O=[N+]([O-])c1ccc(/C=N/Nc2ccnc3cc(Cl)ccc23)o1,-64,-10,28*,-10,0,16,-29%

# Bioassay records (PubChem BioAssay)
